ChEMBL document CHEMBL1145753, “Identification of a potent and selective 5-HT(6) antagonist: one-step synthesis of (E)-3-(benzenesulfonyl)-2- (methylsulfanyl)pyrido[1,2-a]pyrimidin-4-ylidenamine from 2-(benzenesulfonyl)-3,3-bis(methylsulfanyl)acrylonitrile” (J Med Chem, 2003)
pIC50, pKd: −log10 of the molar value.

How the values were obtained:
[1] = molecular target: 5-hydroxytryptamine receptor 6 (Homo sapiens, UniProt P50406); assay: Binding affinity towards 5-hydroxytryptamine 6 receptor using [3H]- LSD as radioligand
How it was run: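 Membranes from HEK293 cells expressing recombinant human 5-HT6 receptor. Displacement of [3H]LSD binding measured; IC50 derived.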

Cytochrome P450 2C9 = Cytochrome P450 2C9 (Homo sapiens, UniProt P11712); assay: Inhibition of recombinant human Cytochrome P450 2C9; type: ADME
How it was run: (§1)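 Recombinant human CYP enzymes with fluorogenic substrates. CYP1A2: 3-cyano-7-ethoxycoumarin deethylation. CYP2C9: 7-methoxy-4-trifluoromethylcoumarin dealkylation. CYP2D6: 3-[2-(N,N-diethyl-N-methylamino)ethyl]-7-methoxy-4-methylcoumarin demethylation. CYP3A4: benzoylresorufin or 7-benzyloxy-4-trifluoromethylcoumarin dealkylation, tested separately. IC50 for metabolism inhibition reported as mean ± SEM (n = 7).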

[2] = Apparent dissociation constant was determined
How it was run: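 Human 5-HT6 receptor expressed in HEK293 cells with coexpressed Gα15, read out as 5-HT-stimulated Ca2+ mobilization. 5-HT EC50 was measured without antagonist and with increasing antagonist concentrations. Dose ratio is EC50 with antagonist divided by EC50 for 5-HT alone. Schild plot of log(dose ratio − 1) vs −log[antagonist]. Triplicate points; experiment repeated at least twice.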

Cytochrome P450 3A4 [3] = molecular target: T1, Cytochrome P450 3A4 (Homo sapiens, UniProt P08684); assay: Inhibition of recombinant human Cytochrome P450 3A4 with BzRes; type: ADME; how it was run: as §1
Cytochrome P450 3A4 [4] = molecular target: T1, Cytochrome P450 3A4; assay: Inhibition of recombinant human Cytochrome P450 3A4 with BFC; type: ADME; how it was run: as §1
[5] = molecular target: Cytochrome P450 2C19 (Homo sapiens) (UniProt P33261); assay: Inhibition of recombinant human Cytochrome P450 2C19
Cytochrome P450 1A2 = molecular target: T2, Cytochrome P450 1A2 (Homo sapiens, UniProt P05177); assay: Inhibition of recombinant human Cytochrome P450 1A2; type: ADME; how it was run: as §1
T2 sequence (P05177 whole entry): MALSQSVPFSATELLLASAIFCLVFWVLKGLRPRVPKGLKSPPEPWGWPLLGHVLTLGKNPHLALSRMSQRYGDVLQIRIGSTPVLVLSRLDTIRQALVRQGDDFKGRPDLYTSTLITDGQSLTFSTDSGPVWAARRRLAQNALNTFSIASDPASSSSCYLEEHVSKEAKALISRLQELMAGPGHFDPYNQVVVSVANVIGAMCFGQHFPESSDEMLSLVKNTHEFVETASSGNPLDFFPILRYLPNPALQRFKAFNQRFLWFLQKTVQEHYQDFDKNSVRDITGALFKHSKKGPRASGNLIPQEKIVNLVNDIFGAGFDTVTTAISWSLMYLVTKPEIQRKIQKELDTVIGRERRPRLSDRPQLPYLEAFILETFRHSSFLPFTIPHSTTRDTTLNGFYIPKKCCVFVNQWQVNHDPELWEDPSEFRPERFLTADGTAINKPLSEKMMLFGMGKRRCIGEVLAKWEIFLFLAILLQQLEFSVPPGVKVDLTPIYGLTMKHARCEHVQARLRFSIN

Cytochrome P450 2D6 = Cytochrome P450 2D6 (Homo sapiens, UniProt P10635); assay: Inhibition of recombinant human Cytochrome P450 2D6; type: ADME; how it was run: as §1
Chain of Cytochrome P450 2D6 (P10635 whole entry): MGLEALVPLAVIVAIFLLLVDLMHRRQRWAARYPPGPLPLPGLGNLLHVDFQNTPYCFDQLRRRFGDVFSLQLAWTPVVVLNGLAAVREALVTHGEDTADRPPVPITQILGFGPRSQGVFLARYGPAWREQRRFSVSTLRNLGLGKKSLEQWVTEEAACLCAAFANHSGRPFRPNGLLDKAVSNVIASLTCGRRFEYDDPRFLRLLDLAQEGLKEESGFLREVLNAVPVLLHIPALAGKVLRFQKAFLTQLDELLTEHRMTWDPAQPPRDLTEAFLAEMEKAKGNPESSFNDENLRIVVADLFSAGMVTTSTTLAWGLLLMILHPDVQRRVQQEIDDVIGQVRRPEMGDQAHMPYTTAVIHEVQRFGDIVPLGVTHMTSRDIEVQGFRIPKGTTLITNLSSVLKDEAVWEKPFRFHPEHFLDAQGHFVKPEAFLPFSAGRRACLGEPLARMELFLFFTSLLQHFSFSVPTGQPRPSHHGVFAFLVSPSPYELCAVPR

Chain of 5-hydroxytryptamine receptor 6 (P50406 whole entry): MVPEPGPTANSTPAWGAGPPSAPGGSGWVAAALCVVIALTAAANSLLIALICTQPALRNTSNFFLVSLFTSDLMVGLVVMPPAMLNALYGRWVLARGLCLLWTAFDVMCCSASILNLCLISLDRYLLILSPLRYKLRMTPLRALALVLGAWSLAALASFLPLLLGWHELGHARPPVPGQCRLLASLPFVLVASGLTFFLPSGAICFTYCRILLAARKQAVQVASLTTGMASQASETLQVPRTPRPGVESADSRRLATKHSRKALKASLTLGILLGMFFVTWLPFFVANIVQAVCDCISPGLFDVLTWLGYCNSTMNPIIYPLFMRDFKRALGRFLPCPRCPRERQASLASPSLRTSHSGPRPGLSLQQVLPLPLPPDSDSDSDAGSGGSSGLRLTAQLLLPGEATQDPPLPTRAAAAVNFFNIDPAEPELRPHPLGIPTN
T1 sequence (P08684 whole entry): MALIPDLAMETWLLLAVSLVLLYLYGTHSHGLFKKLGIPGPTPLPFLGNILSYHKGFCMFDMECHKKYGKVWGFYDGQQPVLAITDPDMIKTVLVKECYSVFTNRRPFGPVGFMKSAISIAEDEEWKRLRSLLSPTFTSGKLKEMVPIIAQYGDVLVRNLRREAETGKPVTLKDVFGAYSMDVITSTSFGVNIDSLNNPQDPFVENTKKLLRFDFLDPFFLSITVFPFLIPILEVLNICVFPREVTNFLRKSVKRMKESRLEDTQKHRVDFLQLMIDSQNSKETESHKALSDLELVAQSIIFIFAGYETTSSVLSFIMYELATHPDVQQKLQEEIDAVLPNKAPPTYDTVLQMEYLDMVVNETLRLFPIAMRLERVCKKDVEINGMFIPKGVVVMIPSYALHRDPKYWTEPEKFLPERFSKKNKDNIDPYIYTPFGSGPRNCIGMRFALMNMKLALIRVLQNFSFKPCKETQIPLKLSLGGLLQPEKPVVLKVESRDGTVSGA
Chain of Cytochrome P450 2C9 (P11712 whole entry): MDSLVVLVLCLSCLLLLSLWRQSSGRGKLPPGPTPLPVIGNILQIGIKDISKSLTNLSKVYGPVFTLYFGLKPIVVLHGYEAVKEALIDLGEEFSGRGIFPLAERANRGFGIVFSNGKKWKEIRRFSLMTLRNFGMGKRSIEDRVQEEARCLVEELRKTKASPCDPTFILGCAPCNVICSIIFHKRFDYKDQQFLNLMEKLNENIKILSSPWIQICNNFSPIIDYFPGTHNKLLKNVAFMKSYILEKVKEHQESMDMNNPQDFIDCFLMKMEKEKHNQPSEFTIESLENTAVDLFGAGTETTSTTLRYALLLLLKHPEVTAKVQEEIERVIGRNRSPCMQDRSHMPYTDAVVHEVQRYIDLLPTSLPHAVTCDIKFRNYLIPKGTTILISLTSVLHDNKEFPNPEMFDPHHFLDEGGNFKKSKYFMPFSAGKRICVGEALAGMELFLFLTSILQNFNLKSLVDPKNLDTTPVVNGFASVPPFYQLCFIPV
Chain of Cytochrome P450 2C19 (Homo sapiens) (P33261 whole entry, looked up): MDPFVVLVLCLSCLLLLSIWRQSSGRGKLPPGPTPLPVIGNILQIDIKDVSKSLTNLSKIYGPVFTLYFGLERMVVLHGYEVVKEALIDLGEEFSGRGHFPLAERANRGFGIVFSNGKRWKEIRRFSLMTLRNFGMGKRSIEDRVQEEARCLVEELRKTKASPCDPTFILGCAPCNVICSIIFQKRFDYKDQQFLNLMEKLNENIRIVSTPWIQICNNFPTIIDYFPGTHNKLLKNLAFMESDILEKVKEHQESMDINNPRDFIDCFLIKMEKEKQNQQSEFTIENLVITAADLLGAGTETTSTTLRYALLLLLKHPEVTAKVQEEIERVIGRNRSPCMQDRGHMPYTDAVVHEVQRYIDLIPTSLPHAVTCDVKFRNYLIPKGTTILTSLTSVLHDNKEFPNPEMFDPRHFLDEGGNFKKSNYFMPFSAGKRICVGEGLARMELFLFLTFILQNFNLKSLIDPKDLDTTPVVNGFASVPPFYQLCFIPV

Structure (SMILES) | pIC50 [1] | other results
N#C/C(=C\Nc1ccccn1)S(=O)(=O)c1ccccc1 | 6.28 | 
CNc1cc(NS(=O)(=O)c2ccc(N)cc2)nc(NC)n1 | 7.58 | 
CSc1nc2c(Br)cc(C)cn2c(=N)c1S(=O)(=O)c1ccccc1 | 6.57 | 
CCCS(=O)(=O)c1c(SC)nc2ccccn2c1=N | 5.45 | 

The next lines start with results.

pIC50 [1] | Structure (SMILES) | other results
7.16 | CSc1nc2c3ccccc3ccn2c(=N)c1S(=O)(=O)c1ccccc1 | 
7.15 | CCc1ccn2c(=N)c(S(=O)(=O)c3ccccc3)c(SC)nc2c1 | 
7.06 | CSc1nc2ccc(F)cn2c(=N)c1S(=O)(=O)c1ccccc1 | 
7.10 | CSc1nc2ccccn2c(=N)c1S(=O)(=O)c1ccc2ccccc2c1 | 
8.40 | CSc1nc2ccccn2c(=N)c1S(=O)(=O)c1ccccc1 | pIC50 (Cytochrome P450 2C9): 4.62; pKd [2]: 8.33; pIC50 (Cytochrome P450 3A4 [3]): < 4.40; pIC50 (Cytochrome P450 3A4 [4]): < 4.40; pIC50 [5]: 6.07; pIC50 (Cytochrome P450 1A2): < 4.40; pIC50 (Cytochrome P450 2D6): < 4.40
